The results in this text go back to ChEMBL document CHEMBL3120089, “Indoloditerpenes from a marine-derived fungal strain of Dichotomomyces cejpii with antagonistic activity at GPR18 and cannabinoid receptors” (J Nat Prod, 2014).

Active and inactive are the calls of the source. No cut-off for these calls is given here.

As usually defined, the IC50 is the concentration that gives 50% inhibition. A word on the Ki: it is a dissociation constant, usually derived from enzyme kinetics or from competition with a known ligand. A word on the inhibition: it is the drop in the measured response relative to a control, in per cent.

Data set [1] has as its target T1, N-arachidonyl glycine receptor (Homo sapiens, UniProt Q14330).
T1 sequence (Q14330 whole entry): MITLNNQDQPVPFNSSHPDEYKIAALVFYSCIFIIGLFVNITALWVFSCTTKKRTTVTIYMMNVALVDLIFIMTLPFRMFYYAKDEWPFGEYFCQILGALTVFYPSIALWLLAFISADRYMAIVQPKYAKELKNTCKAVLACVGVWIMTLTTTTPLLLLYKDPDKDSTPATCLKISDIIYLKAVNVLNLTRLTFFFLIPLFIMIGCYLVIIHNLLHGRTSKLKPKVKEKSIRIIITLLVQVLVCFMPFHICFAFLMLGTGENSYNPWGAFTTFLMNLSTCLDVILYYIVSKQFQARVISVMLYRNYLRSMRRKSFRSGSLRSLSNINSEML
The data set can be described thus: Inverse agonist activity at human GPR18 expressed in CHO cells assessed as inhibition of 7.5 uM THC-mediated beta-arrestin recruitment after 90 mins by beta-galactosidase reporter gene assay. It is filed as cell-based.

The target in the next data set is Cannabinoid receptor 1 (Homo sapiens, UniProt P21554). The data set can be described thus: Displacement of [3H]-CP55940 from human CB1 receptor expressed in CHO cells. It counts as cell-based. The conditions noted are these: for inhibition: concentration not given here. Summed up:
(§1)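 Competition binding against agonist radioligand [3H]CP55,940 at CB1 or CB2 receptors. Compound stocks in DMSO, final DMSO 2.5%. Ki from concentration–inhibition curves; three independent experiments in duplicate.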
Background: In a radioligand displacement assay an active substance lowers the binding of a labelled ligand.

Data set [2] has as its target T2, Cannabinoid receptor 2 (Homo sapiens, UniProt P34972). The data set can be described thus: Displacement of [3H]-CP55940 from human CB2 receptor expressed in CHO cells. It counts as cell-based. Summed up: as §1
Data set [3] concerns the target T3, G-protein coupled receptor 55 (Homo sapiens, UniProt Q9Y2T6). The data set can be described thus: Antagonist activity at human GPR55 expressed in CHO cells assessed as inhibition of LPI-mediated beta-arrestin recruitment after 90 mins by beta-galactosidase reporter gene assay. It is filed as cell-based. The procedure, abridged: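 CHO cells stably expressing GPR55; PathHunter β-galactosidase complementation. 20,000 cells/well seeded in Opti-MEM with 2% FCS and selection antibiotics, 24 h at 37 °C. Compounds added in PBS with 10% DMSO and 0.1% BSA, 90 min at 37 °C, against a constant 1 μM LPI. Galacton-Star/Emerald-II lysis reagent for 60 min at rt, then luminescence read. IC50 from three independent experiments in duplicate.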
(Activated receptors often draw arrestin, which recruitment assays turn into a signal.)

The target in data set [4] is T3, G-protein coupled receptor 55. Kind of data set: Antagonist activity at human GPR55 expressed in CHO cells assessed as inhibition of LPI-mediated beta-arrestin recruitment at 10 uM after 90 mins by beta-galactosidase reporter gene assay relative to control. It counts as cell-based. The procedure, abridged:
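PathHunter β-galactosidase β-arrestin assay in CHO cells stably expressing GPR55. Cells incubated 24 h at 37 °C before use. Screening at 10 μM compound against 1 μM LPI, 90 min at 37 °C. Chemiluminescent Galacton-Star detection for 60 min at rt. Result given as % inhibition; three independent experiments in duplicate.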

The target of data set [5] is T1, N-arachidonyl glycine receptor. Kind of data set: Antagonist activity at human GPR18 expressed in CHO cells assessed as inhibition of […] uM THC-mediated beta-arrestin recruitment after 90 mins by beta-galactosidase reporter gene assay. It is filed as cell-based.
Data set [6] addresses T2, Cannabinoid receptor 2. Kind of data set: Antagonist activity at human CB2 receptor expressed in CHO cells assessed as inhibition of forskolin-induced cAMP accumulation incubated for 5 mins followed by forskolin challenge measured after 15 mins by liquid scintillation counting analysis in presence of [3H]cAMP. It is filed as functional, cell-based. The procedure, abridged:
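CHO cells stably expressing human CB2; adenylate cyclase inhibition measured as intracellular cAMP, quantified by a cAMP competition binding assay; three independent experiments in duplicate.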

For a further data set, the system named is L6. The data set can be described thus: Cytotoxicity against rat L6 cells assessed as growth inhibition after 70 hrs by Alamar Blue assay. It is filed as cell-based. The conditions noted are these: L6, 70 h. Background: Resazurin is reduced to fluorescent resorufin, in cell work by metabolically active cells.
Data set [7] in a line: Solubility of the compound in water. It is filed as physicochemical. The conditions noted are these: buffer.

Sequence of Cannabinoid receptor 1 (P21554 whole entry): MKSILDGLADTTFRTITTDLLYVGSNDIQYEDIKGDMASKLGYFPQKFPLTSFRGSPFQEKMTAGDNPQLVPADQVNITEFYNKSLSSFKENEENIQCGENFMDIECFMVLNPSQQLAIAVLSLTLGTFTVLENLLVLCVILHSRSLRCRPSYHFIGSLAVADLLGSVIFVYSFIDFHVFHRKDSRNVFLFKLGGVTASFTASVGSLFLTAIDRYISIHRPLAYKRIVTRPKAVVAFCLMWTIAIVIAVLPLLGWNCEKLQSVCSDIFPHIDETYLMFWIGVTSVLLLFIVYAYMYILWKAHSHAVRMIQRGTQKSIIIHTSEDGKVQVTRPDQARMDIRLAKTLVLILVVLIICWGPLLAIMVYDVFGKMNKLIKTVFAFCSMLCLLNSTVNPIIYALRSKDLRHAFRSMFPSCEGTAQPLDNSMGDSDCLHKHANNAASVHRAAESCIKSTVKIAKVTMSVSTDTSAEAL
T3 sequence (Q9Y2T6 whole entry): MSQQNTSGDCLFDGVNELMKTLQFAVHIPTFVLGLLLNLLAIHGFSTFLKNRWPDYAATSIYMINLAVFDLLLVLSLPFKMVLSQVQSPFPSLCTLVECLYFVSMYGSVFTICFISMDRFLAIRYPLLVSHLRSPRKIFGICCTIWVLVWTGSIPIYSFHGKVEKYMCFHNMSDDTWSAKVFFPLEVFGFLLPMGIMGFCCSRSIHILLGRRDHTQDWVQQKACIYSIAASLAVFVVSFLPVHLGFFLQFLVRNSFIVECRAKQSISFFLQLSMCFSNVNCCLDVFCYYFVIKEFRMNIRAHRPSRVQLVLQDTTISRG
T2 sequence (P34972 whole entry): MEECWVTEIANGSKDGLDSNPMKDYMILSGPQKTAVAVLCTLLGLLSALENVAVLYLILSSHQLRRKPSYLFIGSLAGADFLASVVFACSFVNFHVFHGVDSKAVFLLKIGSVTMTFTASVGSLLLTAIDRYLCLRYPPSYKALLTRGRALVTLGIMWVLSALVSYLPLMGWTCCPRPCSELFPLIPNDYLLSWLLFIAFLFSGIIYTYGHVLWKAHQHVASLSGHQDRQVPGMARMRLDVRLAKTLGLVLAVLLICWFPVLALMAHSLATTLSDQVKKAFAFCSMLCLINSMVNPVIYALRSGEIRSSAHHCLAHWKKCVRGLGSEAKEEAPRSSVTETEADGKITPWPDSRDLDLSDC

Turning to `CC(C)=C[C@H]1C[C@]2(C)[C@H](CC[C@@]3(C)[C@H]2CC[C@H]2Cc4c([nH]c5ccccc45)[C@@]23C)O1`, the IC50 was 9.91 µM in [1] and greater than 10 µM in [3]. The values for the Ki at Cannabinoid receptor 1 and on Cannabinoid receptor 2 [2] were 4.4 µM and 4.76 µM, respectively. The inhibition in data set [4] amounted to 0%.

As for `COC(C)(C)/C=C/C[C@]1(C)[C@@H](O)CC[C@@]2(C)[C@H]1CC[C@H]1Cc3c([nH]c4ccccc34)[C@@]12C`, the IC50 is 13.4 µM in [1] and greater than 10 µM in data set [3]. In addition, the Ki on Cannabinoid receptor 1 and at Cannabinoid receptor 2 [2] was greater than 10 µM in each case. The inhibition on Cannabinoid receptor 1 amounted to 39%; on Cannabinoid receptor 2 [2] (concentration not given here), 33%; in data set [4], 31%.

As to `CC(C)=CCC[C@]1(C)[C@@H](O)CC[C@@]2(C)[C@H]1CC[C@H]1Cc3c([nH]c4ccccc34)[C@@]12C` [EMINDOLE SB], the results for the Ki on Cannabinoid receptor 1 and at Cannabinoid receptor 2 [2] were 7.05 µM and 2.24 µM, respectively. For the same compound, the IC50 in [5] and in [3] was greater than 10 µM throughout. Moreover, the inhibition in [4] stood at 12%.

For `CC(C)=CCC[C@]1(C)[C@@H](O[C@@H]2O[C@H](CO)[C@@H](O)[C@H](O)[C@@H]2O)CC[C@@]2(C)[C@H]1CC[C@H]1Cc3c([nH]c4ccccc34)[C@@]12C`, the Ki at Cannabinoid receptor 1 and at Cannabinoid receptor 2 [2] was 10.6 µM in each case. For the same compound, the inhibition stood at 30% at Cannabinoid receptor 1 and 13% in [4]. Further, the figures for the IC50 (in data set [5]; with L6; in [3]) were greater than 10 µM, 58 µM and greater than 10 µM, respectively. Also, the inhibition result on Cannabinoid receptor 2 [6] is “Active”. Further, the solubility entry in [7] is reported as “soluble”.
